In PMC5207485 (Bioorganic & medicinal chemistry, 2016):
Like-named read-outs stand apart in the source and are kept apart here.

Experiments:
[1] = Plasma concentration of ALS-I-41 after IN or IM administration; type: in vivo, rhesus macaque; conditions: for Time Plasma Max: male rhesus
[2] = CSF concentration of ALS-I-41 after IN or IM administration; type: in vivo, rhesus macaque; conditions: for Time Max: macaque CSF; for Ave Max in CSF / Time CSF Max: male rhesus
Procedure, shortened: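 Four male rhesus macaques (5 yr, 9–13 kg) under IM Telazol (4–5 mg/kg) with IV propofol drip (10 mg/kg/hr). Test compound in propylene glycol, given IN by face-mask pediatric nebulizer over 8 min (dose from nebulizer residue) or IM 6.15 mg into the inner thigh. Lumbar CSF was analysed unprocessed by LC-MS/MS in duplicate (C18, 70:30:0.1 water/methanol/formic acid). Detection limit ~1 pg/ml; blood-contaminated samples excluded.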

[3] = target: human OXTR; conditions: displacing [^3H]OT at a concentration of 2 nM; cited from earlier work
[4] = rhesus macaque, intravenous dose; cited from earlier work
[5] = PET scan of [18F]ALS-I-41 in a cynomolgus macaque, IV bolus; type: in vivo, cynomolgus macaque (Macaca fascicularis)
Procedure, shortened: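 Single male cynomolgus macaque (8.1 kg), Telazol 3 mg/kg IM, then intubated and ventilated on 1–2% isoflurane in oxygen with continuous vital monitoring. 5 mCi of the [18F]tracer given IV, then brain PET for 2 h, co-registered to the animal's MRI. Summed frames at 9–26 min and 90–120 min post-injection were used to assess distribution.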

[6] = PET imaging of [18F]ALS-I-41 in Sprague-Dawley rats; type: in vivo; conditions: rat PET
Procedure, shortened: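 Female Sprague-Dawley rats (200–330 g), isoflurane induction 4–5% and maintenance 1–2% in oxygen, vitals and temperature monitored. [18F]tracer was given IM at 340–390 μCi in 100 μl above the knee, with scanning from 15 min post-injection, or as a 30 min tail-vein infusion of 250–310 μCi in 10% ethanol/saline by syringe pump. 2 h PET with Co-57 attenuation correction; time-activity curves for whole brain, arm muscle and skull.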

[7] = titi monkey models; cited from earlier work
[8] = CSF OT levels after IV and IN nasal spray OT, maximum 5 IU/kg; type: in vivo; conditions: macaque, maximum of 5 IU/kg OT, same calculation from data of ref 38
[9] = macaque, IN nasal spray, maximum of 5 IU/kg OT; cited from earlier work
[10] = IN 24 IU OT, 75 minutes post administration, baseline 20 pg/ml; cited from earlier work
[11] = aerosolized IN high dose, ave dose 7690 μg
[12] = aerosolized IN low dose, ave dose 202 μg
[13] = rhesus, IN 7.5 mg target dose vs low dose

## CS(=O)(=O)N1CCC(Oc2ccc(CC(=O)N3CCC(N4C(=O)CCc5ccccc54)CC3)c(OCCF)c2)CC1 [ALS-I-41]
[1]; IM, dose 6150 μg
  Time Plasma Max: 60 m
[1]; [11]
  Time Plasma Max: 15 m
[1]; [12]
  Time Plasma Max: 5 m
[1]; [13]
  increase in plasma concentrations, high dose IN in comparison to low dose IN: 150 fold
[2]; IM 6.15 mg
  Time Max: 120 m
[2]; IN 7.69 mg
  Time Max: 60 m
[2]; macaque, after IN or IM administration
  time retained within the brain: over 2 hours
[2]; IM, dose 6150 μg
  Ave Max in CSF: 478 pg/mL
  Time CSF Max: 120 m
[2]; [11]
  Ave Max in CSF: 97.2 pg/mL
  Time CSF Max: 60 m
[2]; [12]
  Ave Max in CSF: 7.36 pg/mL
  Time CSF Max: 120 m
[2]; rhesus macaque, via CSF extraction and PET imaging
  brain penetration: mild brain penetrant
[2]; [13]
  increase in CSF concentration, high dose IN in comparison to low dose IN: 14 fold
[3]
  Ki: 16 nM

## Cc1ccccc1N1CCN(S(=O)(=O)CC23CCC(CC2NC(=O)C(N)CCS(C)(=O)=O)C3(C)C)CC1 [L-368,899]
[4]
  time remaining in the CSF post injection: over 250 minutes

## CS(=O)(=O)N1CCC(Oc2ccc(CC(=O)N3CCC(N4C(=O)CCc5ccccc54)CC3)c(OCC[18F])c2)CC1 [[^18F]ALS-I-41]
[5]; cynomolgus macaque, 5 mCi IV bolus
  time at which distribution of the tracer throughout the entire brain peaked: 15 to 30 min
[5]; cynomolgus macaque, 5 mCi IV, 2 hour scan
  brain uptake versus neck muscle tissue (TAC): only a fraction of the dose reaches the brain
[5]; cynomolgus macaque, 2 hour scan
  tracer remaining in the thalamic region at the end of the scan: very little remained
[5]; monkey model (macaque PET scan)
  bone uptake: no significant bone uptake detected
[6]
  metabolism suggested by rapid uptake in the bone: rapidly metabolized on first pass
[7]
  brain penetration: no significant brain penetration

## oxytocin [OT]
[8]
  maximum reported CSF OT increase: ~22 pM
[9]
  change of CSF OT: no significant change
[10]
  OT levels in human CSF post administration: 30 pg/mL
